From ChEMBL document CHEMBL4825671, “Design, synthesis and biological evaluation of novel FXIa inhibitors with 2-phenyl-1H-imidazole-5-carboxamide moiety as P1 fragment” (Eur J Med Chem, 2021) come the findings set out here.

In one test the target is T1, Coagulation factor XI (Homo sapiens, UniProt P03951). Put plainly: Binding affinity to coagulation factor 11a (unknown origin) assessed as inhibition constant using (p-Glu-Pro-Arg-pNa,HCl) as substrate preincubated for 5 mins followed by substrate addition and measured after 10 mins.
T1 sequence (P03951 19-387 limits assumed): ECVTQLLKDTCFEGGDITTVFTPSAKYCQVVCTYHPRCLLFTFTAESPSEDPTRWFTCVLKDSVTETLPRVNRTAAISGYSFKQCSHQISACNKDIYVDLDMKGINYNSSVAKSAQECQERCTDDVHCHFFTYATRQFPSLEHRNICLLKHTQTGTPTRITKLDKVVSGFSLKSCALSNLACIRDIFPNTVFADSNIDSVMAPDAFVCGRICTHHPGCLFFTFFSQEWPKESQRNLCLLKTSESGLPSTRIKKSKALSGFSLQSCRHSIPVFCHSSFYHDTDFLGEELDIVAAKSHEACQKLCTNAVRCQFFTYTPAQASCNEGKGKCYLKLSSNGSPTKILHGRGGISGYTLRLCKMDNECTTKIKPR
T1 sequence (P03951 388-625 limits assumed): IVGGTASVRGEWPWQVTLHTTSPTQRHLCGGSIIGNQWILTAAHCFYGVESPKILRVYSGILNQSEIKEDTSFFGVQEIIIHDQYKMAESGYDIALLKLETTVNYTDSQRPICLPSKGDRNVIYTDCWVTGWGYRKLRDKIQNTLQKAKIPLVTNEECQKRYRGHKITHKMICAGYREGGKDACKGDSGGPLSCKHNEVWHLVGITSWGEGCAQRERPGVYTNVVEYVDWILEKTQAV
Settings: not given
As usually defined, the Ki is a dissociation constant, usually derived from enzyme kinetics or from competition with a known ligand. `Cc1nc(-c2cccc(Cl)c2F)[nH]c1C(=O)N[C@@H](Cc1ccccc1)C(=O)Nc1ccc(C(=O)O)cc1`: the Ki worked out at 26400 nM. Take `Cc1nc(-c2cccc(Cl)c2F)n(O)c1C(=O)N[C@@H](Cc1ccc(NC(=O)c2ccccn2)cc1)C(=O)Nc1ccc2[nH]c(C(=O)O)cc2c1`: the inhibitory constant (Ki) amounted to 155 nM. Consider `Cc1nc(-c2cccc(Cl)c2F)n(O)c1C(=O)N[C@@H](Cc1ccc(NC(=O)C2CCC2)cc1)C(=O)Nc1ccc2[nH]c(C(=O)O)cc2c1`, for which the Ki is 22.5 nM.

Consider `Cc1nc(-c2cccc(Cl)c2F)n(O)c1C(=O)N[C@@H](Cc1ccc(NC(=O)c2ccccc2)cc1)C(=O)Nc1ccc2[nH]c(C(=O)O)cc2c1`, for which the Ki is 366 nM. Take `Cc1nc(-c2ccc(Cl)cc2)n(O)c1C(=O)N[C@@H](Cc1ccccc1)C(=O)Nc1ccc(C(=O)O)cc1`: the Ki is over 100000 nM. For the compound `Cc1nc(-c2cccc(Cl)c2)n(O)c1C(=O)N[C@@H](Cc1ccccc1)C(=O)Nc1ccc(C(=O)O)cc1`, the Ki is 14500 nM. In the case of `Cc1nc(-c2cccc(C#N)c2)n(O)c1C(=O)N[C@@H](Cc1ccccc1)C(=O)Nc1ccc(C(=O)O)cc1`, the inhibitory constant (Ki) turned out to be 23900 nM. Regarding `NC[C@H]1CC[C@H](C(=O)N[C@@H](Cc2ccccc2)c2nc(-c3ccc4c(N)n[nH]c4c3)c(Cl)[nH]2)CC1`, the Ki is 1.5 nM.

Turning to `Cc1nc(-c2cccc(Cl)c2F)n(O)c1C(=O)N[C@@H](Cc1ccc(Cl)cc1)C(=O)Nc1ccc2[nH]c(C(=O)O)cc2c1`, the Ki was 356 nM. Turning to `Cc1nc(-c2cccc(Cl)c2F)n(O)c1C(=O)N[C@@H](Cc1ccc(NC(=O)c2ncccn2)cc1)C(=O)Nc1ccc2[nH]c(C(=O)O)cc2c1`, the Ki turned out to be 81.3 nM. With `Cc1nc(-c2cccc(Cl)c2F)n(O)c1C(=O)N[C@@H](Cc1ccc(F)cc1)C(=O)Nc1ccc2[nH]c(C(=O)O)cc2c1`, the Ki was 486 nM. Regarding `Cc1nc(-c2cccc(Cl)c2F)n(O)c1C(=O)N[C@@H](Cc1ccccc1)C(=O)Nc1ccc2[nH]c(C(=O)O)cc2c1`, the Ki was 2820 nM.

With `Cc1nc(-c2ccccc2Cl)n(O)c1C(=O)N[C@@H](Cc1ccccc1)C(=O)Nc1ccc(C(=O)O)cc1`, the inhibition constant (Ki) was over 100000 nM. The same measure, in the same setting: the same measure for `Cc1nc(-c2ccc(O)c(C#N)c2)n(O)c1C(=O)O`: 228000 nM. `Cc1nc(-c2cccc(Cl)c2F)n(O)c1C(=O)N[C@@H](Cc1ccc(NC(=O)C2CCCCC2)cc1)C(=O)Nc1ccc2[nH]c(C(=O)O)cc2c1`: the Ki stood at 56.3 nM. For `Cc1nc(-c2cccc(Cl)c2F)n(O)c1C(=O)N[C@@H](Cc1ccc(Br)cc1)C(=O)Nc1ccc2[nH]c(C(=O)O)cc2c1`, the Ki was 962 nM. `COn1c(-c2cccc(Cl)c2F)nc(C)c1C(=O)N[C@@H](Cc1ccccc1)C(=O)Nc1ccc(C(=O)O)cc1`: the Ki was over 100000 nM. In the case of `Cc1nc(-c2cccc(Cl)c2F)n(O)c1C(=O)N[C@@H](Cc1ccccc1)C(=O)Nc1ccc(CC(=O)O)cc1`, the Ki is 6860 nM. Same read-out and setting: the same measure for `Cc1nc(-c2cccc(Cl)c2F)n(O)c1C(=O)N[C@@H](Cc1ccc(NC(=O)C(C)C)cc1)C(=O)Nc1ccc2[nH]c(C(=O)O)cc2c1`: 156 nM; for `Cc1nc(-c2cccc(Cl)c2F)n(C)c1C(=O)N[C@@H](Cc1ccccc1)C(=O)Nc1ccc(C(=O)O)cc1`: 22400 nM; for `Cc1nc(-c2cccc(Cl)c2F)n(O)c1C(=O)N[C@@H](Cc1ccccc1)C(=O)Nc1ccc(C(=O)O)cc1`: 11800 nM.

For `Cc1nc(-c2cccc(Cl)c2F)n(O)c1C(=O)N[C@@H](Cc1ccc(N)cc1)C(=O)Nc1ccc2[nH]c(C(=O)O)cc2c1`, the Ki was 3080 nM. For the compound `C#CC(=O)Nc1ccc(C[C@H](NC(=O)c2c(C)nc(-c3cccc(Cl)c3F)n2O)C(=O)Nc2ccc3[nH]c(C(=O)O)cc3c2)cc1`, the Ki worked out at 53 nM. With `CC#CC(=O)Nc1ccc(C[C@H](NC(=O)c2c(C)nc(-c3cccc(Cl)c3F)n2O)C(=O)Nc2ccc3[nH]c(C(=O)O)cc3c2)cc1`, the Ki turned out to be 31 nM. In the case of `Cc1nc(-c2cccc(C#N)c2)n(O)c1C(=O)O`, the inhibitory constant (Ki) was 120000 nM. Regarding `Cc1nc(-c2cccc(Cl)c2F)n(O)c1C(=O)N[C@@H](Cc1ccc(NC(=O)C2CCCC2)cc1)C(=O)Nc1ccc2[nH]c(C(=O)O)cc2c1`, the Ki turned out to be 33.9 nM. With `Cc1nc(-c2ccccc2C#N)n(O)c1C(=O)N[C@@H](Cc1ccccc1)C(=O)Nc1ccc(C(=O)O)cc1`, the inhibition constant Ki stood at 18900 nM.

As for `Cc1nc(-c2cccc(Cl)c2F)n(O)c1C(=O)N[C@@H](Cc1ccc([N+](=O)[O-])cc1)C(=O)Nc1ccc2[nH]c(C(=O)O)cc2c1`, the Ki stood at 7320 nM. With `Cc1nc(-c2cccc(Cl)c2F)n(O)c1C(=O)N[C@@H](Cc1ccc(NC(=O)C2CC2)cc1)C(=O)Nc1ccc2[nH]c(C(=O)O)cc2c1`, the inhibition constant (Ki) amounted to 259 nM. The same measure, in the same setting: for `Cc1nc(-c2ccc(C#N)cc2)n(O)c1C(=O)N[C@@H](Cc1ccccc1)C(=O)Nc1ccc(C(=O)O)cc1` the value was over 100000 nM; for `COc1ccc(-c2nc(C)c(C(=O)O)n2O)cc1C#N`, 243000 nM; for `Cc1nc(-c2ccc(OCC(C)C)c(C#N)c2)n(O)c1C(=O)O`, over 500000 nM. `CC(=O)Nc1ccc(C[C@H](NC(=O)c2c(C)nc(-c3cccc(Cl)c3F)n2O)C(=O)Nc2ccc3[nH]c(C(=O)O)cc3c2)cc1`: the Ki was 392 nM. `Cc1nc(-c2ccccc2)n(O)c1C(=O)N[C@@H](Cc1ccccc1)C(=O)Nc1ccc(C(=O)O)cc1`: the Ki was over 100000 nM.

For the compound `Cc1nc(-c2cccc(Cl)c2F)n(O)c1C(=O)N[C@@H](Cc1ccc(NC(=O)CC(C)C)cc1)C(=O)Nc1ccc2[nH]c(C(=O)O)cc2c1`, the inhibitory constant (Ki) was determined as 26 nM.

The next test concerns the target T1, Coagulation factor XI. Put plainly: Inhibition of coagulation factor 11a (unknown origin) at 500 uM using (p-Glu-Pro-Arg-pNa,HCl) as substrate preincubated for 5 mins followed by substrate addition and measured after 10 mins relative to control. The conditions noted are these: time 15.0 min.
Usually inhibition stands for how much of the control response was suppressed. A high value points to strong suppression. Take `Cc1nc(-c2ccc(OCC(C)C)c(C#N)c2)n(O)c1C(=O)O`: the inhibition was found to be 29.8%.

For the next test, the target named is T1, Coagulation factor XI. The experiment in a line: Inhibition of coagulation factor 11a (unknown origin) at 100 uM using (p-Glu-Pro-Arg-pNa,HCl) as substrate preincubated for 5 mins followed by substrate addition and measured after 10 mins relative to control. The conditions noted are these: time 15.0 min.
`Cc1nc(-c2ccc(Cl)cc2)n(O)c1C(=O)N[C@@H](Cc1ccccc1)C(=O)Nc1ccc(C(=O)O)cc1` registered an inhibition of 22.5%. `Cc1nc(-c2ccccc2Cl)n(O)c1C(=O)N[C@@H](Cc1ccccc1)C(=O)Nc1ccc(C(=O)O)cc1` displayed an inhibition of 34.1%. The same measure, in the same setting: for `COn1c(-c2cccc(Cl)c2F)nc(C)c1C(=O)N[C@@H](Cc1ccccc1)C(=O)Nc1ccc(C(=O)O)cc1` the value was 0%; for `Cc1nc(-c2ccccc2C#N)n(O)c1C(=O)N[C@@H](Cc1ccccc1)C(=O)Nc1ccc(C(=O)O)cc1`, 16.4%. As for `Cc1nc(-c2ccc(C#N)cc2)n(O)c1C(=O)N[C@@H](Cc1ccccc1)C(=O)Nc1ccc(C(=O)O)cc1`, the inhibition was 0%.

Another test concerns Oryctolagus cuniculus. The experiment in a line: Antithrombotic activity in New Zealand White rabbit model of AV-shunt induced thrombosis assessed as reduction in thrombosis weight by measuring inhibition of thrombosis formation at 0.5 mg/kg, administered as iv bolus dose and subsequently followed by 0.8 mg/kg/hr as iv infusion relative to control.
Settings: not given
It counts as functional. A digest of the protocol:
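Male New Zealand White rabbits under urethane anesthesia (1.25 g/kg). A control-period AV shunt gave the baseline thrombus wet weight, found by subtraction. The compound in saline vehicle was then given as an IV bolus followed by continuous IV infusion via the jugular vein. A new AV shunt ran for 40 min. Result is % inhibition of thrombus formation, treatment versus control period. Three rabbits per group.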
For the compound `NC[C@H]1CC[C@H](C(=O)N[C@@H](Cc2ccccc2)c2nc(-c3ccc4c(N)n[nH]c4c3)c(Cl)[nH]2)CC1`, the “inhibition (INH)” value turned out to be 59.26%.
